Assay outcomes as filed in PubChem BioAssay.
HKDC1 inh – inhibitors of human hexokinase HKDC1; recombinant HKDC1, G6PDH/diaphorase resazurin coupled fluorescence; inhibition, % at 20 µM; 0.16% of 340,000 active; AID 493160;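 active = inhibition above about 35% when tested at 20 µM, limit read from the data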
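Material: recombinant HKDC1 hexokinase; Amount: HKDC1 at 5 µg/mL; Medium: Tris pH 8.0 buffer with MgCl2, Tween-20, BSA, BME; Schedule: 90 min reaction incubation at room temperature, dark; Technique: coupled resazurin fluorescence, excitation 525 nm, emission 613 nm.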
Diaphorase inh – diaphorase inhibition or chemical oxidation counter-screen. diaphorase resazurin-to-resorufin fluorescence, NADH, 16 min; bacterial (C. kluyveri) enzyme, not human. inhibition, % at 20 µM. 0.69% of 190,000 active. AID 1217;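 active = primary screen inhibition at 20 µM above a set limit, cut at about 50% in these data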
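Assay system: diaphorase enzyme from Clostridium kluyveri. Quantity: enzyme working solution with 0.14 U/mL diaphorase. Schedule: reaction incubation of 16 min at room temperature. Technique: resorufin fluorescence, excitation 544 nm, emission 590 nm. Controls: No-NADH positive control and DMSO neutral control.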
Diaph act CS – activates diaphorase or chemically reduces, flagging diaphorase assay artifacts; 0.005% of 190,000 active; Diaphorase/resazurin coupled assay, resorufin fluorescence, 16 min; active compounds read high; 1 = vehicle wells, 0 = NADH-free wells; activation factor at 20 µM;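 active = diaphorase activity raised at least twofold by the compound at 20 µM; inactive = activation factor below 2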
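Test system: Clostridium kluyveri diaphorase, purified enzyme. Buffer or medium: 50 mM HEPES pH 7.4 buffer plus MgCl2 and Tween 20. Also added: 0.114 mM NADH and 0.1 mM resazurin, final amounts. Dosing: compound 20 µM once, DMSO 1%. Schedule: 16 min enzyme reaction, ambient temperature. Detection: fluorescence of resorufin, 544 nm excitation, 590 nm emission.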
PfG6PD inh – PfG6PD (Plasmodium falciparum) enzyme inhibition. PfGluPho enzyme, NADPH resazurin-diaphorase fluorescence. inhibition, % at 20 µM. 0.78% of 350,000 active. AID 504690;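 active = inhibition reaching at least a set limit at 20 µM in the primary screen, cut at about 59% in these data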
G6PDH counter – inhibits Leuconostoc G6PDH, flagging false hits in G6PDH-based assays | 0.12% of 200,000 active | inhibition, % at 5 µM | Purified L. mesenteroides G6PDH, diaphorase/resazurin coupled fluorescence, 45 min; in the data active = inhibition above about 50%
A number is an active result; n = inactive; x = no result shown. Shown are actives, neighbours in structure and some others; about 1.3% of the full set was active somewhere.

SMILES | HKDC1 inh | Diaphorase inh | Diaph act CS | PfG6PD inh | G6PDH counter
Oc1ccc(F)c2cccnc12 | n | 50 | n | n | 65
O=C1C=C(Nc2ccccc2O)c2ccccc2C1=O | n | n | n | n | 56
COc1ccc(S(=O)(=O)N2CCCCC2)cc1NC(=O)C1CC(=O)N(Cc2ccccc2)C1 (stereo not drawn) | n | x | x | n | x
O=C(c1ccc(Cl)cc1)c1ccc(CN2C(=O)c3ccccc3C2=O)o1 | n | n | n | n | n
Oc1ccccc1CNc1cccc2cccnc12 | n | 66 | n | n | 52
CCCCn1c(Cc2ccccc2)nnc1SCC(=O)Nc1cc(C)on1 | n | 59 | n | n | n
O=C(O[C@@H]1OC2COC(=O)c3cc(O)c(O)c(O)c3-c3c(cc(O)c(O)c3O)C(=O)O[C@@H]([C@H]1O)[C@@H]2O)c1cc(O)c(O)c(O)c1 | n | 62 | n | 111 | n
Cc1ccc(-c2csc(NC(=O)CCNC(=O)c3ccccc3Cl)n2)cc1 | n | n | n | n | n
N#Cc1c(-c2ccco2)cc(-c2cccnc2)nc1N | n | 52 | n | n | n
CC(C)=C[C@@H]1C[C@H](C)[C@H]2CC[C@H](C)c3c(O)c(O)c(C)c1c32 | n | x | x | 79 | x
COc1cccc(CSc2nnc(CSc3nc4nc(C)cc(C)n4n3)s2)c1 | n | n | n | n | n
CC(=O)OC(C)C1C2=C(C(=O)CC1(C)O)C(=O)c1c(ccc(-c3ccc4c(c3O)C(=O)C3=C(C4=O)C(C(C)OC(C)=O)C(C)(O)CC3=O)c1O)C2=O (stereo not drawn) | n | x | x | 61 | x
O=C(OCC(=O)N1CCN(C(=O)c2ccco2)CC1)c1cc(-c2ccco2)nc2ccccc12 | 37 | n | n | n | n
Cc1ccc(N)c2c1OCCC2=O | n | 57 | n | n | n
CNC(=O)c1c(NC(=O)c2cccc(C)c2)sc2c1CCC2 | n | x | x | n | x
COC(=O)c1ccc(C(c2c(C)n(C)n(-c3ccccc3)c2=O)c2c(C)n(C)n(-c3ccccc3)c2=O)cc1 | n | x | x | n | x
Fc1ccc(N=c2ssnc2Cl)c(F)c1 | n | n | n | 87 | n
COc1ccc(Br)cc1S(=O)(=O)N1CCCc2ccccc21 | n | x | x | n | x
Nc1ccc(C2=Nc3cccc4cccc(c34)N2)cc1 | n | n | n | n | n
NC(=O)c1c(NC(=O)CSc2nnc(-c3ccco3)n2-c2ccccc2)sc2c1CCC2 | n | 53 | n | n | n
Nc1ccn(C2OC(COC(=O)C34CC5CC(CC(C5)C3)C4)C(O)C2O)c(=O)n1 (stereo not drawn) | n | x | x | n | x
Cc1ccc(SCCN2CCC(O)CCC2=O)cc1 (stereo not drawn) | n | x | x | n | x
COc1cccc2c(SCC(=O)N/N=C/c3ccc(O)c(O)c3)cc(C)nc12 | n | 54 | n | n | n
Nc1nn2c(-c3ccccc3)cc(=O)[nH]c2c1N=Nc1ccc(O)cc1 | n | 54 | n | n | n
Cc1ccc(C2CC(c3ccccc3)=NN2C(=S)Nc2ccccc2)o1 (stereo not drawn) | n | 76 | n | n | n
SMILES | HKDC1 inh | Diaphorase inh | Diaph act CS | PfG6PD inh | G6PDH counter
CCN(CC)CCCNC1=C(Cl)C(=O)c2ccccc2C1=O | n | n | n | n | 54
Oc1ccc(Cl)c2cccnc12 | n | x | x | n | x
CC(=O)N1CCN(C(=S)c2ccc(-c3ccc(Cl)cc3)o2)CC1 | n | n | n | 62 | n
O=C1CCCC2=C1C(c1ccco1)Nc1ccc(C(=O)c3ccccc3)cc1N2 (stereo not drawn) | n | 68 | n | n | n
COc1ccc(Cc2noc(=O)[nH]2)cc1 | x | x | x | n | x
CC(=O)c1cc(O)c2ccccc2c1O | 44 | x | x | n | x
NC(=S)NNc1cccc2cccnc12 | n | 72 | n | n | n
COC(=O)c1cccc(-n2sc3ccccc3c2=O)c1 | n | x | x | 117 | x
CCC1(C)Cc2ccccc2-c2nc(NN)[nH]c(=O)c21 (stereo not drawn) | n | x | x | n | x
COc1ccc(C(=O)NCCc2nnc3ccc(SCC(=O)N4CCCCC4)nn23)cc1 | n | x | x | n | x
Oc1cc2c(cc1C(c1ccc(Cl)c(Cl)c1)N1CCCC1)OCO2 (stereo not drawn) | n | n | n | 62 | n
O=C(OCC(=O)N1CCN(C(=O)c2ccco2)CC1)c1cc(-c2ccc(Cl)c(Cl)c2Cl)nc2ccccc12 | n | n | n | n | n
COc1ccc(CN2CC(C(=O)N3CC(C)CC(C)C3)CC2=O)cc1 (stereo not drawn) | n | x | x | n | x
CC(=O)C1=C(c2ccc(Br)cc2)C(=O)c2ccccc2C1=O | 83 | 62 | n | 106 | n
COc1ccc(CC(=O)Nc2ccc(F)c(F)c2F)cc1S(=O)(=O)N1CCOCC1 | n | x | x | n | x
Oc1ccc(CN2CCC(Cc3ccccc3)CC2)c2cccnc12 | n | 62 | n | n | n
CN(Cc1c(O)ccc2c1oc(=O)c1ccccc12)C1CCCCC1 | n | 94 | n | n | n
COc1cc(C=Cc2nnc3c4ccccc4cnn23)cc(OC)c1OC | x | x | x | n | x
CCNC(=O)C(=O)N/N=C/c1cc([N+](=O)[O-])ccc1O | n | 53 | n | n | n
Cc1cc(O)cc(O)c1/C=N/NC(=O)c1ccc2c(c1)OCCO2 | x | x | x | n | x
OCc1ccc(O)c2ncccc12 | n | n | n | n | 53
O=C(CCN1CCOCC1)NNC(=S)NC(=O)c1ccc(Br)cc1 | n | 66 | n | n | n
CCOC(=O)N1CCN(Cc2ccc(O)c3ncccc23)CC1 | n | 72 | n | n | n
Cc1cc(-c2csc3nc[nH]c(=S)c23)cc(C)c1C | n | 56 | n | n | n
Cc1cc(C)nc(Nc2n[nH]c(-c3ccc(N)cc3)n2)n1 | n | n | n | n | n
SMILES | HKDC1 inh | Diaphorase inh | Diaph act CS | PfG6PD inh | G6PDH counter
Clc1nssc1=Nc1ccccc1 | n | n | n | 77 | n
CCOc1ccccc1NC(=O)CCS(=O)(=O)c1cccs1 | n | x | x | n | x
CCCCC1=CC2=C(c3ccco3)C(=O)C(C)(OC(=O)c3ccc(OC)cc3)C(=O)C2=CN1c1ccc(OC)cc1 (stereo not drawn) | n | x | x | n | x
COc1ccc(NC(=O)c2ccc(-n3cccn3)c([N+](=O)[O-])c2)cc1 | n | n | n | n | n
O=C(N[C@H](CO)Cc1ccccc1)c1ccco1 | n | x | x | n | x
COc1ccc(N2CC(C(=O)N/N=C/c3cc([N+](=O)[O-])ccc3O)CC2=O)cc1 (stereo not drawn) | n | 55 | n | n | n
CCOc1cc(C2CC(=O)NC(SCC)=C2C#N)ccc1O (stereo not drawn) | n | n | n | n | n
CCc1ccc(OCC(=O)NNCC(=O)Nc2ccc(OC)cc2)cc1 | n | x | x | n | x
